# Assay results reported in ChEMBL document CHEMBL1136746 (2003).
# Where “and” joins values, the source holds several entries; their conditions need not be identical. Equal values may be shown once. Calls of active or inactive are those of the source. The rule behind the calls is not given here.
# Columns and labels:
# Rattus norvegicus [1] = species on record: Rattus norvegicus; experiment: Reduction in the amplitude of the nACh-activated current in rat parasympathetic ganglia at 10 uM (n = 3); No effect; type: functional, organism-based
# Summary of the method: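 Perforated-patch whole-cell recording with 240 µg/mL amphotericin B in the pipette (K₂SO₄/KCl/MgSO₄/HEPES, pH 7.2). Bath: NaCl/KCl/CaCl₂/MgCl₂/glucose/HEPES. ACh 500 µM plus atropine 100 nM applied 2 s by piezo. Peptide is present in pipette and perfusate. Current is expressed as % of control, mean ± SEM.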
# Rattus norvegicus [2] = species on record: Rattus norvegicus; experiment: Percent Hemolysis observed in rat red blood cells when Treated with 1 mM concentration; type: functional
# Rattus norvegicus [3] = species on record: Rattus norvegicus; experiment: Percent Hemolysis observed in rat red blood cells when Treated with 5 mM concentration; type: functional
# Caco-2 = experiment: Apparent Permeability through Caco-2 cell monolayers (n = 4); type: functional, cell-based; conditions: Homo sapiens
# Summary of the method: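 Caco-2 cells seeded on polycarbonate inserts (0.45 µm pore, 6.5 mm) and grown 21 days to differentiate; TEER >400 Ω/cm² before and after. ³H-acetylated peptide or [¹⁴C]mannitol (200 µM) added apically in HBSS/25 mM HEPES pH 7.4, 37 °C, shaken 400 rpm. Receiver chamber swapped at 30, 90, 150 min; scintillation counting. Papp averaged over four replicates.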
# Rattus norvegicus [4] = species on record: Rattus norvegicus; experiment: Reduction in the amplitude of the nACh-activated current in rat parasympathetic ganglia at a concentration of 22 nM to that of control response (n =4); type: functional; parameters: scale not given: the % may be the effect or the level left
# Rattus norvegicus [5] = species on record: Rattus norvegicus; experiment: Percent Hemolysis observed in rat red blood cells when Treated with 2 mM concentration; type: functional
# Rattus norvegicus [6] = species on record: Rattus norvegicus; experiment: Reduction in the nACh-activated current in rat parasympathetic ganglia at a concentration of 4.5 nM to that of control response (n =3); type: functional; parameters: scale not given: the % may be the effect or the level left
# Rattus norvegicus [7] = species on record: Rattus norvegicus; experiment: Reduction in the amplitude of the nACh-activated current in rat parasympathetic ganglia; type: functional, organism-based
# Rattus norvegicus [8] = species on record: Rattus norvegicus; experiment: Reduction in the amplitude of the nACh-activated current in rat parasympathetic ganglia at a concentration of 222 nM to that of control response (n =3); type: functional; parameters: scale not given: the % may be the effect or the level left
# Rattus norvegicus [9] = species on record: Rattus norvegicus; experiment: Reduction in the amplitude of the nACh-activated current in rat parasympathetic ganglia at a concentration of 22 nM to that of control response (n =2); type: functional; parameters: scale not given: the % may be the effect or the level left
SMILES,Reduction (Rattus norvegicus [1]),Hemolysis (Rattus norvegicus [2]),Hemolysis (Rattus norvegicus [3]),Papp (Caco-2),Control (Rattus norvegicus [4]),Hemolysis (Rattus norvegicus [5]),Control (Rattus norvegicus [6]),IC50 (Rattus norvegicus [7]),Control (Rattus norvegicus [8]),Control (Rattus norvegicus [9])
CCCCCCCCCCC1C(=O)[C@H](CC(N)=O)NC(=O)[C@H](CO)NC(=O)[C@@H]2CSSC[C@@H](C(=O)O)NC(=O)[C@H](CC(C)C)NC(=O)[C@H](CC(N)=O)NC(=O)[C@H](CO)NC(=O)[C@H](Cc3c[nH]cn3)NC(=O)[C@H](CCC(=O)O)NC(=O)[C@H](CC(C)C)NC(=O)[C@H](Cc3c[nH]cn3)NC(=O)[C@H](CSSC[C@H](NC(=O)CN)C(=O)N2)NC(=O)[C@H](C(C)C)NC(=O)[C@@H]2CCCN12 (stereo partly specified),inactive,–,–,–,–,–,–,–,–,–
CCCCCCCCCCC(NCC(=O)N[C@H]1CSSC[C@@H]2NC(=O)[C@H](C(C)C)NC(=O)[C@@H]3CCCN3C(=O)[C@H](CC(N)=O)NC(=O)[C@H](CO)NC(=O)[C@H](CSSC[C@@H](C(=O)O)NC(=O)[C@H](CC(C)C)NC(=O)[C@H](CC(N)=O)NC(=O)[C@H](CO)NC(=O)[C@H](Cc3c[nH]cn3)NC(=O)[C@H](CCC(=O)O)NC(=O)[C@H](CC(C)C)NC(=O)[C@H](Cc3c[nH]cn3)NC2=O)NC1=O)C(=O)O (stereo partly specified),–,1.04%,0.83%,4.97 10e-6 cm s-1,57%,0.45%,92%,12.8 nM,47%,–
CC(C)C[C@@H]1NC(=O)[C@H](CC(N)=O)NC(=O)[C@H](CO)NC(=O)[C@H](Cc2c[nH]cn2)NC(=O)[C@H](CCC(=O)O)NC(=O)[C@H](CC(C)C)NC(=O)[C@H](Cc2c[nH]cn2)NC(=O)[C@@H]2CSSC[C@H](NC(=O)CN)C(=O)N[C@@H](CSSC[C@@H](C(=O)O)NC1=O)C(=O)N[C@@H](CO)C(=O)N[C@@H](CC(N)=O)C(=O)N1CCC[C@H]1C(=O)N[C@@H](C(C)C)C(=O)N2,–,0.53%,1.35%,20.5 10e-6 cm s-1,–,0.83%,90%,10 nM,–,57% and 41%
